Test results reported in ChEMBL document CHEMBL1158477, “Synthesis, in vivo evaluation, and molecular modeling studies of new pyrazolo[5,1-c][1,2,4]benzotriazine 5-oxide derivatives. Identification of a bifunctional hydrogen bond area related to the inverse agonism” (J Med Chem, 2009).
The source made the active and inactive calls. The rule behind the calls is not given here.

How the values were obtained:
Mus musculus [1] = assay: Effect on spontaneous motility in CD1 albino mouse assessed as number of movement on plane board at 50 mg/kg, po after 30 mins by hole-board test; type: functional
Method in brief: (§1)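 Hole-board test in male CD-1 mice: animals placed singly on the board and allowed to explore panel and holes. Test run 30 min after po dosing in 1% CMC (10 mL/kg). Hole entries (curiosity) and plane movements (spontaneous motility) counted; 10 mice per group, compared with CMC controls.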

Mus musculus [2] = assay: Effect on motor coordination in CD1 albino mouse assessed as number of falls form rotarod at 30 mg/kg, po […] measured for 30 seconds after 30 mins of drug infusion by rotarod test; type: functional; details: 30 mg/kg
Method in brief: (§2)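 Rota-rod in male CD-1 mice with a pretest. Test substance given po in 1% CMC; falls from the rotating rod counted over 30 s, assessed 30 min after treatment.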

Mus musculus [3] = assay: Effect on motor coordination in CD1 albino mouse assessed as number of falls form rotarod at 10 mg/kg, po […] measured for 30 seconds after 30 mins of dosing by rotarod test; type: functional; method in brief: as §2
Mus musculus [4] = assay: Effect on explorative capacity in CD1 albino mouse assessed as curiosity-related number of head plugging activity on hole at 10 mg/kg, po after 30 mins by hole-board test; type: functional; method in brief: as §1
Mus musculus [5] = assay: Effect on spontaneous motility in CD1 albino mouse assessed as number of movement on plane board at 30 mg/kg, po after 30 mins by hole-board test; type: functional; details: 30 mg/kg; method in brief: as §1
Mus musculus [6] = assay: Anticonvulsant activity against pentylenetetrazole-induced shock in CD1 albino mouse assessed as shock latency at 30 mg/kg, po preincubated for 30 mins before pentylenetetrazole challenge measured for 30 mins (RVb=253.1 +/- 13 seconds); type: functional; details: 30 mg/kg
Mus musculus [7] = assay: Effect on spontaneous motility in CD1 albino mouse assessed as number of movement on plane board at 10 mg/kg, po after 30 mins by hole-board test; type: functional; method in brief: as §1
Mus musculus [8] = assay: Effect on explorative capacity in CD1 albino mouse assessed as curiosity-related number of head plugging activity on hole at 100 mg/kg, po after 30 mins by hole-board test; type: functional; method in brief: as §1
Mus musculus [9] = assay: Anticonvulsant activity against pentylenetetrazole-induced shock in CD1 albino mouse assessed as shock latency at 10 mg/kg, po preincubated for 30 mins before pentylenetetrazole challenge measured for 30 mins (RVb=253.1 +/- 13 seconds); type: functional
Mus musculus [10] = assay: Effect on explorative capacity in CD1 albino mouse assessed as curiosity-related number of head plugging activity on hole at 50 mg/kg, po after 30 mins by hole-board test; type: functional; method in brief: as §1
Mus musculus [11] = assay: Effect on explorative capacity in CD1 albino mouse assessed as curiosity-related number of head plugging activity on hole at 30 mg/kg, po after 30 mins by hole-board test; type: functional; details: 30 mg/kg; method in brief: as §1
Mus musculus [12] = assay: Effect on spontaneous motility in CD1 albino mouse assessed as number of movement on plane board at 100 mg/kg, po after 30 mins by hole-board test; type: functional; method in brief: as §1
[13] = Displacement of [3H]flumazenil from GABAA/Benzodiazepine receptor in bovine brain; set-up: species or system Bos taurus
Method in brief: (§3)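 Bovine brain membranes; displacement of specific [3H]flumazenil (Ro15-1788) binding. Percent inhibition measured at 10 μM; Ki determined only when inhibition at that concentration exceeded 80%. Ki given as mean ± SEM of five determinations.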

Mus musculus [14] = assay: Anticonvulsant activity against pentylenetetrazole-induced convulsions in CD1 albino mouse assessed as convulsion latency at 10 mg/kg, po preincubated for 30 mins before pentylenetetrazole challenge measured for 30 mins (RVb=599 +/- 37.6 seconds); type: functional
Mus musculus [15] = assay: Anticonvulsant activity against pentylenetetrazole-induced convulsions in CD1 albino mouse assessed as convulsion latency at 30 mg/kg, po preincubated for 30 mins before pentylenetetrazole challenge measured for 30 mins (RVb=599 +/- 37.6 seconds); type: functional; details: 30 mg/kg
Mus musculus [16] = assay: Effect on learning and memory process in CD1 albino mouse assessed as improvement in retention latency at 100 mg/kg, ip after 24 hrs by passive avoidance test; type: functional, organism-based; set-up: dose 100 mg/kg
Method in brief: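 Male CD-1 mice treated ip 30 min before training in a step-through passive avoidance box, a lighted compartment joined to a dark one by a guillotine door. Training latency recorded, then retention latency 24 h later. Mean of 15-20 mice per group.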

Mus musculus [17] = assay: Anticonvulsant activity against pentylenetetrazole-induced convulsions in CD1 albino mouse assessed as convulsion latency at 3 mg/kg, po preincubated for 30 mins before pentylenetetrazole challenge measured for 30 mins (RVb=599 +/- 37.6 seconds); type: functional
Mus musculus [18] = assay: Anxiogenic activity in CD1 albino mouse at 1 mg/kg, po after 30 mins by light/dark box test; type: functional, organism-based; set-up: dose 1 mg/kg
Method in brief: (§4)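 Male CD-1 mice (22-24 g) given test substance po in 1% CMC (10 mL/kg), tested 30 min later in a light/dark box. Transfers between compartments and time spent in the illuminated side were measured. Values are mean ± SEM of 15-20 mice; compared with controls.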

Mus musculus [19] = assay: Effect on learning and memory process in CD1 albino mouse assessed as improvement in retention latency at 3 mg/kg, po after 24 hrs by passive avoidance test; type: functional, organism-based; set-up: dose 3 mg/kg
Method in brief: (§5)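 Step-through passive avoidance in a two-compartment box (lit and dark compartments joined by a guillotine door). Male CD-1 mice dosed po (1% CMC) 30 min before training; retention tested 24 h later. Training and retention latencies recorded; mean ± SEM of 15-20 mice versus controls.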

Mus musculus [20] = assay: Effect on spontaneous motility in CD1 albino mouse assessed as number of movement on plane board at 3 mg/kg, po after 30 mins by hole-board test; type: functional; method in brief: as §1
Mus musculus [21] = assay: Effect on explorative capacity in CD1 albino mouse assessed as curiosity-related number of head plugging activity on hole at 3 mg/kg, po after 30 mins by hole-board test; type: functional; method in brief: as §1
Bos taurus = species: Bos taurus; assay: Displacement of [3H]flumazenil from GABAA/Benzodiazepine receptor in bovine brain at 10 uM; method in brief: as §3
Mus musculus [22] = assay: Effect on ethanol-induced sleeping time in CD1 albino mouse assessed as increase in duration of loss of righting reflex at 10 mg/kg, po preincubated 30 mins before ethanol challenge; type: functional, organism-based; set-up: dose 10 mg/kg
Mus musculus [23] = assay: Anticonvulsant activity against pentylenetetrazole-induced shock in CD1 albino mouse assessed as shock latency at 3 mg/kg, po preincubated for 30 mins before pentylenetetrazole challenge measured for 30 mins (RVb=253.1 +/- 13 seconds); type: functional
Mus musculus [24] = assay: Anxiogenic activity in CD1 albino mouse at 10 mg/kg, po after 30 mins by light/dark box test; type: functional, organism-based; set-up: dose 10 mg/kg; method in brief: as §4
Mus musculus [25] = assay: Anxiogenic activity in CD1 albino mouse at 30 mg/kg, po after 30 mins by light/dark box test; type: functional, organism-based; set-up: dose 30 mg/kg; method in brief: as §4
Mus musculus [26] = assay: Effect on learning and memory process in CD1 albino mouse assessed as improvement in retention latency at 1 mg/kg, po after 24 hrs by passive avoidance test; type: functional, organism-based; set-up: dose 1 mg/kg; method in brief: as §5
Mus musculus [27] = assay: Anxiogenic activity in CD1 albino mouse at 3 mg/kg, po after 30 mins by light/dark box test in presence of flumazenil; type: functional, organism-based; set-up: dose 3 mg/kg
Method in brief: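 Light/dark box in male CD-1 mice. Test substance given po in 1% CMC 30 min before the test, with flumazenil 100 mg/kg ip (saline) co-treatment. Transfers between compartments and time in the lit side recorded. Mean ± SEM of 15-20 mice.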

Mus musculus [28] = assay: Effect on motor coordination in CD1 albino mouse assessed as number of falls form rotarod at 3 mg/kg, po administered 60 mins before test measured for 30 seconds after 30 mins of drug infusion by rotarod test; type: functional; method in brief: as §2
Mus musculus [29] = assay: Anxiogenic activity in CD1 albino mouse at 3 mg/kg, po after 30 mins by light/dark box test; type: functional, organism-based; set-up: dose 3 mg/kg; method in brief: as §4
Mus musculus [30] = assay: Effect on ethanol-induced sleeping time in CD1 albino mouse assessed as increase in duration of loss of righting reflex at 3 mg/kg, po preincubated 30 mins before ethanol challenge; type: functional, organism-based; set-up: dose 3 mg/kg

CC(Oc1ccc2c(c1)n1ncc(I)c1n[n+]2[O-])c1ccccc1 (stereo in doubt; (+)-16)
Activity (Mus musculus [1]): 62.9
Activity (Mus musculus [2]): 1.3
Activity (Mus musculus [3]; 10 mg/kg): 2.5
Activity (Mus musculus [4]; 10 mg/kg): 25.1
Activity (Mus musculus [5]): 59.7
Activity (Mus musculus [6]): 345.3 s
Activity (Mus musculus [7]; 10 mg/kg): 55.5
Activity (Mus musculus [8]): 30.4
Activity (Mus musculus [9]; 10 mg/kg): 543.7 s
Activity (Mus musculus [10]): 39.3
Activity (Mus musculus [11]): 31.9
Activity (Mus musculus [12]): 80
Ki [13]: 605 nM
Activity (Mus musculus [14]; 10 mg/kg): 733.5 s
Activity (Mus musculus [15]): 607.7 s

CCOC(=O)c1ncn2c1CN(C)C(=O)c1cc(F)ccc1-2
Activity (Mus musculus [16]): Active

[O-][n+]1nc2c(I)cnn2c2cc(Oc3ccccc3)ccc21
Activity (Mus musculus [17]): 516.1 s
Activity (Mus musculus [18]): Active
Activity (Mus musculus [3]): 0.6
Activity (Mus musculus [19]): Active
Activity (Mus musculus [4]): 39.8
Activity (Mus musculus [20]): 73.2
Activity (Mus musculus [7]): 63.8
Activity (Mus musculus [21]): 38
Activity (Bos taurus): > 80%
Activity (Mus musculus [9]): 243.6 s
Activity (Mus musculus [22]): Active
Activity (Mus musculus [23]): 264.7 s
Activity (Mus musculus [24]): Active
Activity (Mus musculus [25]): Active
Activity (Mus musculus [26]): Active
Activity (Mus musculus [27]): inactive
Ki [13]: 8.6 nM
Activity (Mus musculus [28]): 0.9
Activity (Mus musculus [29]): Active
Activity (Mus musculus [14]): 345.5 s
Activity (Mus musculus [30]): Active
